V1aR counter: V1a receptor agonism, counter-screen for OXTR agonists; P37288; CHO-V1R cells, Fluo-8 calcium fluorescence, agonist mode; 0% DMSO, 100% 3 nM vasopressin; activation, % at 3 µM; hit rate 0.25% among 320,000;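 active = activation above the mean activation of all tested compounds plus 3 SD, per screening run, cut at about 20% in these data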;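 also: signal is peak over basal fluorescence ratio across a 100 second FLIPR read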
OX1R antag-1: antagonists of human orexin 1 receptor; CHO/OX1R cells, Fluo-8 calcium fluorescence, orexin A; inhibition, % at 5 µM; AID 434989; hit rate 0.43% among 330,000;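 active = inhibition above its plate's threshold, mean inhibition of all tested compounds on the plate plus 3 SD, cut at about 37% in these data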;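 also: 0% = orexin A challenge wells and 100% = SB-334867-A antagonist wells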
CHO parental Ca: counter-screen: ATP calcium response change in parental CHO cells; parental CHO-K1, ATP-induced calcium, Fluo-8 fluorescence; inhibition, % at 5.6 µM; hit rate 0.63% among 330,000;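 active = inhibition above that plate's mean sample inhibition plus 3 SD, cut at about 26% in these data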;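 also: 0% = ATP-challenged DMSO wells and 100% = DMSO wells without ATP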
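Test system: untransfected parental CHO cell line. Compound: one dose, 5.6 µM nominal. Detection: intracellular calcium via Fluo-8 no-wash fluorescent dye. Measure: % inhibition. Benchmarks: ATP-challenged DMSO wells low, unchallenged DMSO wells high.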
OXTR agonist: agonists of human oxytocin receptor; P30559; activation, % at 3 µM; hit rate 0.32% among 320,000; CHO-OTR cells, Fluo-8 calcium fluorescence; normalized: DMSO 0%, oxytocin 100%;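 active = activation above the mean of all tested compounds plus 3 SD, cutoff set per screening run, cut at about 20% in these data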;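 also: peak over basal fluorescence ratio from a 100 s FLIPR kinetic read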
Target sequence (P30559 whole entry, looked up): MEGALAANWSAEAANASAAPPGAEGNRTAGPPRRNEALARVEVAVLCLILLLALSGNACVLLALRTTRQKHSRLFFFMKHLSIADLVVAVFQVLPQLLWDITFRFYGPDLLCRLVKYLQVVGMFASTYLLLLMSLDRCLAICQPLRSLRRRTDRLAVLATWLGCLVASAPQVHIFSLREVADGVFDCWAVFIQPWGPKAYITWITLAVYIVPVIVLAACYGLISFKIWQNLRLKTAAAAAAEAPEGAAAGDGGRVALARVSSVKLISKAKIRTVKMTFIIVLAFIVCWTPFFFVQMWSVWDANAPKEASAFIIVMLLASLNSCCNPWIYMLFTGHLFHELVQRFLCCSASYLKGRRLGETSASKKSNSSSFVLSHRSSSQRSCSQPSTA
OX1R antag-2: blocks the human orexin 1 receptor | AID 485270 | inhibition, % at 6.6 µM | OX1R-expressing cells, FRET antagonist read-out | O43613 | hit rate 1.8% among 330,000; in the data active = inhibition mostly above about 38%, no sharp cut-off; inactive = mostly below about 40%;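 also: 0% = agonist challenge alone and 100% = reference antagonist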
OXTR potentiate: potentiators of human oxytocin receptor; hit rate 0.061% among 320,000; AID 2445; P30559; activation, % at 3 µM; CHO-OTR cells, Fluo-8 calcium fluorescence, potentiator mode; 0% = oxytocin EC15, 100% = EC100;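 active = activation above that plate's cutoff, the mean activation of tested compounds plus 3 SD, cut at about 6.6% in these data, passing the limit was not always enough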;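 also: 100% uses oxytocin at 75 nM as the full agonist control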
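Assay system: CHO-OTR cells, human receptor / Also added: oxytocin at about EC15, sub-maximal agonist stimulus / Dosing: single dose, 3.0 µM nominal final compound concentration / Incubation: 6 min pre-incubation, 100 s read / Technique: Fluo-8 calcium dye fluorescence / Read-out: % activation vs EC15 and EC100 oxytocin / Benchmarks: EC15 oxytocin low, 75 nM oxytocin high / Replicates: singlicate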
OX1R Fluo8 conf: OX1R (human) antagonism, confirmed; shares compounds with OX1R antag-1; CHO/OX1R cells, orexin A calcium Fluo-8 fluorescence; inhibition, % at 5 µM; hit rate 38% among 1,100; AID 492963; in the data active = inhibition above about 29%;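 also: 0% = agonist challenge alone and 100% = reference antagonist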
CHO Ca triplic: counter-screen for OX1R antagonists: effect in parental CHO cells; shares compounds with OX1R antag-1; parental CHO-K1, ATP-induced calcium, Fluo-8 fluorescence; inhibition, % at 5.6 µM; hit rate 9.3% among 1,100;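 active = inhibition above a per-plate limit, the mean inhibition of that plate's test compounds plus 3 SD, cut at about 25% in these data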;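 also: 0% = ATP challenge with DMSO and 100% = DMSO without ATP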
OX1R HTRF confirm: confirmation of human orexin 1 receptor antagonists, HTRF format; AID 492964; shares compounds with OX1R antag-2; OX1R-expressing cells, HTRF antagonist assay; hit rate 49% among 1,800; inhibition, % at 6.6 µM; in the data active = inhibition above about 55%;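 also: CHO cells expressing OX1R stimulated with orexin A at about EC80; 0% = agonist challenge alone and 100% = reference antagonist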
CHO-K1 HTRF: counter-screen for OX1R antagonists: effect in parental CHO-K1 cells. HTRF counterscreen. inhibition, % at 6.6 µM. shares compounds with OX1R antag-2. hit rate 48% among 1,800; in the data active = inhibition above about 17%;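 also: 0% = agonist challenge with vehicle and 100% = vehicle alone without agonist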
Active calls of the source: *. Most compounds without a hit are left out; they make up all but 2.7% or so of the library.

O=C(O)c1oc2ccccc2c1CSc1ccccn1 was read as V1aR counter 0, OX1R antag-1 -10, CHO parental Ca -4, OXTR agonist 1, OX1R antag-2 19 and OXTR potentiate -4.
For CCOc1cc(C(=O)NCCN2CCOCC2)cc(OCC)c1OCC the results were V1aR counter 0, OX1R antag-1 -12, CHO parental Ca -11, OXTR agonist -1, OX1R antag-2 5 and OXTR potentiate 2.
CCc1cc2c(SCC(=O)N(CC)c3c(N)n(Cc4ccccc4)c(=O)[nH]c3=O)ncnc2s1 was read as V1aR counter -1, OX1R antag-1 40, CHO parental Ca -16, OXTR agonist -1, OX1R antag-2 84*, OXTR potentiate -6, OX1R Fluo8 conf 48*, CHO Ca triplic -9, OX1R HTRF confirm 93* and CHO-K1 HTRF 1.
`CSCc1cccc(C(=O)OC(C)C(=O)Nc2c(C)n(C)n(-c3ccccc3)c2=O)c1` (configuration not stated) gave V1aR counter 0, OX1R antag-1 -19, CHO parental Ca -19, OXTR agonist 0, OX1R antag-2 2 and OXTR potentiate -3.
`O=C1NC[C@H](c2ccccc2)OC(=O)[C@H](Cc2ccc(F)cc2)C/C=C\C[C@H]1CC(=O)N(CCO)Cc1ccccc1` gave V1aR counter 1, OX1R antag-1 54*, CHO parental Ca -23, OXTR agonist -1, OX1R antag-2 54*, OXTR potentiate -8, OX1R Fluo8 conf 30*, CHO Ca triplic 3, OX1R HTRF confirm 50 and CHO-K1 HTRF 5.
COc1ccc(C2(c3ccc(OC)cc3)NC(=O)N(CC(=O)Nc3ccc(OC(F)F)cc3)C2=O)cc1 was read as V1aR counter 4, OX1R antag-1 -1, CHO parental Ca -5, OXTR agonist 2, OX1R antag-2 23 and OXTR potentiate -9.
Screening Cc1cc(CNC(=O)COc2cc(F)ccc2[N+](=O)[O-])c2ccccc2n1 returned V1aR counter 8, OX1R antag-1 35, CHO parental Ca -1, OXTR agonist 7, OX1R antag-2 105*, OXTR potentiate -30, OX1R Fluo8 conf 11, CHO Ca triplic 4, OX1R HTRF confirm 34 and CHO-K1 HTRF 9.
CCOC(=O)c1cc2c(=O)n3ccccc3nc2n(Cc2ccco2)c1=NC(=O)c1ccc(OC)cc1 was read as V1aR counter 0, OX1R antag-1 -16, CHO parental Ca -8, OXTR agonist -2, OX1R antag-2 13 and OXTR potentiate -3.
For COc1ccc(OC)c(NC(=O)CSc2nnc(CNC(=O)c3cccs3)o2)c1 the results were V1aR counter 1, OX1R antag-1 -16, CHO parental Ca -9, OXTR agonist 1, OX1R antag-2 5 and OXTR potentiate -2.
Screening C=CCn1c(SCc2ccc(C(=O)Nc3nccs3)cc2)nnc1-c1ccc(C)c(Cl)c1 returned V1aR counter 5, OX1R antag-1 70*, CHO parental Ca 3, OXTR agonist 4, OX1R antag-2 79*, OXTR potentiate -9, OX1R Fluo8 conf 69*, CHO Ca triplic 18, OX1R HTRF confirm 82* and CHO-K1 HTRF 1.
For Cc1cnc(NC(=O)c2cc3c(C)nn(-c4ccccc4)c3s2)s1 the results were V1aR counter 0, OX1R antag-1 77*, CHO parental Ca -27, OXTR agonist 0, OX1R antag-2 56*, OXTR potentiate -7, OX1R Fluo8 conf 73*, CHO Ca triplic -8, OX1R HTRF confirm 93* and CHO-K1 HTRF 12.
For O=C(NCc1ccc(Cl)cc1)c1cc(-c2ccco2)on1 the results were V1aR counter 0, OX1R antag-1 -6, CHO parental Ca 8, OXTR agonist -1, OX1R antag-2 17 and OXTR potentiate -1.
For CNc1oc(-c2cccc3ccccc23)nc1C#N the results were V1aR counter 0, OX1R antag-1 92*, CHO parental Ca -15, OXTR agonist 0, OX1R antag-2 90*, OXTR potentiate -7, OX1R Fluo8 conf 68*, CHO Ca triplic -2, OX1R HTRF confirm 94* and CHO-K1 HTRF 5.
Cc1cc(Cl)ccc1OCCCC(=O)NCCN1C(=O)S/C(=C\c2cccnc2)C1=O was read as V1aR counter 6, OX1R antag-1 94*, CHO parental Ca -25, OXTR agonist 4, OX1R antag-2 114*, OXTR potentiate -9, OX1R Fluo8 conf 94*, CHO Ca triplic -6, OX1R HTRF confirm 91* and CHO-K1 HTRF 10.
Screening Cc1cccc(-n2nc([N+](=O)[O-])c(=NC3CCN(Cc4ccccc4)CC3)n2O)c1 returned V1aR counter 0, OX1R antag-1 -22, CHO parental Ca -17, OXTR agonist 0, OX1R antag-2 83*, OXTR potentiate -5, OX1R HTRF confirm 47 and CHO-K1 HTRF 42*.
For O=C(NCc1ccco1)c1ccc(-c2csnn2)cc1 the results were V1aR counter -1, OX1R antag-1 -11, CHO parental Ca -4, OXTR agonist 0, OX1R antag-2 4 and OXTR potentiate -3.
O=C(Nc1ccc(F)c(F)c1)C1CCCN1S(=O)(=O)c1ccc(F)cc1 (configuration not stated) was read as V1aR counter 1, OX1R antag-1 37*, CHO parental Ca 9, OXTR agonist 0, OX1R antag-2 74*, OXTR potentiate -7, OX1R Fluo8 conf 42*, CHO Ca triplic -15, OX1R HTRF confirm 70* and CHO-K1 HTRF 0.
O=C(Nc1cccc(Cl)c1)c1ccc(F)c(S(=O)(=O)NCc2ccc3c(c2)OCO3)c1 was read as V1aR counter 3, OX1R antag-1 59*, CHO parental Ca -6, OXTR agonist 1, OX1R antag-2 83*, OXTR potentiate -17, OX1R Fluo8 conf 48*, CHO Ca triplic -1, OX1R HTRF confirm 76* and CHO-K1 HTRF -6.
c1ccc(-c2nc3nc4ccccc4nc3n2Cc2ccco2)cc1 was read as V1aR counter -1, OX1R antag-1 -13, CHO parental Ca -20, OXTR agonist 0, OX1R antag-2 107*, OXTR potentiate 3, OX1R HTRF confirm 33 and CHO-K1 HTRF 18*.
